Assay results published in ChEMBL document CHEMBL3621107, “Ring fusion strategy for synthesis and lead optimization of sulfur-substituted anthra[1,2-c][1,2,5]thiadiazole-6,11-dione derivatives as promising scaffold of antitumor agents” (Eur J Med Chem, 2015).

Key:
SK-OV-3 = assay: Cytotoxicity against human SKOV3 cells assessed as cell growth at 10 uM after 48 hrs by SRB assay relative to control; type: functional; details: SK-OV-3, 48 h, read-out: Activity
In short: (§1)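 First-stage NCI DTP one-dose screen against the 60 human tumour cell line panel. Compounds were tested at a single 10 μM level, and results are given as growth percentage.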

HCT-116 = assay: Cytotoxicity against human HCT116 cells assessed as cell growth at 10 uM after 48 hrs by SRB assay relative to control; type: functional; details: HCT-116, 48 h, read-out: Activity
In short: (§2)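 First-stage NCI-60 screen by the NCI Developmental Therapeutics Program. Each compound was tested once at a single concentration of 10 μM against the 60-cell-line panel. Growth percentage was reported for each cell line.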

Malme-3M = assay: Cytotoxicity against human MALME-3M cells assessed as cell growth at 10 uM after 48 hrs by SRB assay relative to control; type: functional; details: read-out: Activity; in short: as §2
SNB-19 = assay: Cytotoxicity against human SNB19 cells assessed as cell growth at 10 uM after 48 hrs by SRB assay relative to control; type: functional; details: SNB-19, 48 h, read-out: Activity
In short: (§3)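 NCI-60 one-dose screen run by NCI DTP: each cell line exposed to a single 10 µM dose, and percentage growth recorded against untreated growth.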

K562 = assay: Cytotoxicity against human K562 cells assessed as cell growth at 10 uM after 48 hrs by SRB assay relative to control; type: functional; details: K562, 48 h, read-out: Activity; in short: as §2
OVCAR-3 = assay: Cytotoxicity against human OVCAR3 cells assessed as cell growth at 10 uM after 48 hrs by SRB assay relative to control; type: functional; details: OVCAR-3, 48 h, read-out: Activity; in short: as §1
SNB-75 = assay: Cytotoxicity against human SNB75 cells assessed as cell growth at 10 uM after 48 hrs by SRB assay relative to control; type: functional; details: SNB-75, 48 h, read-out: Activity; in short: as §3
OVCAR-5 = assay: Cytotoxicity against human OVCAR5 cells assessed as cell growth at 10 uM after 48 hrs by SRB assay relative to control; type: functional; details: OVCAR-5, 48 h, read-out: Activity; in short: as §1
RXF 393 = assay: Cytotoxicity against human RXF393 cells assessed as cell growth at 10 uM after 48 hrs by SRB assay relative to control; type: functional; details: RXF 393, 48 h, read-out: Activity; in short: as §1
HT-29 = assay: Cytotoxicity against human HT-29 cells assessed as cell growth at 10 uM after 48 hrs by SRB assay relative to control; type: functional; details: HT-29, 48 h, read-out: Activity; in short: as §2
IGROV-1 = assay: Cytotoxicity against human IGROV1 cells assessed as cell growth at 10 uM after 48 hrs by SRB assay relative to control; type: functional; details: IGROV-1, 48 h, read-out: Activity; in short: as §2
BT-549 = assay: Cytotoxicity against human BT549 cells assessed as cell growth at 10 uM after 48 hrs by SRB assay relative to control; type: functional; details: BT-549, 48 h, read-out: Activity; in short: as §2
HL-60(TB) = assay: Cytotoxicity against human HL-60(TB) cells assessed as cell growth at 10 uM after 48 hrs by SRB assay relative to control; type: functional; details: HL-60, 48 h, read-out: Activity
In short: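 NCI Developmental Therapeutics Program 60-cell-line screen, first stage: a single dose of 10 μM against the panel, reported as percentage growth.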

SK-MEL-28 = assay: Cytotoxicity against human SK-MEL-28 cells assessed as cell growth at 10 uM after 48 hrs by SRB assay relative to control; type: functional; details: SK-MEL-28, 48 h, read-out: Activity; in short: as §1
PC-3 = assay: Cytotoxicity against human PC3 cells after 48 hrs by SRB assay; type: functional, cell-based; details: PC-3, 48 h
In short: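 Second-stage NCI-60 panel run by the NCI Developmental Therapeutics Program, covering nine tumour subpanels. Five concentrations were tested: 0.01, 0.1, 1, 10 and 100 μM. Percentage growth at each level was plotted against log10 drug concentration. GI50, TGI and LC50 were read from these dose-response curves. Subpanel MID values were divided into the full-panel MID to give selectivity ratios.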

DU-145 = assay: Cytotoxicity against human DU145 cells assessed as cell growth at 10 uM after 48 hrs by SRB assay relative to control; type: functional; details: DU-145, 48 h, read-out: Activity; in short: as §2
COLO 205 = assay: Cytotoxicity against human COLO205 cells assessed as cell growth at 10 uM after 48 hrs by SRB assay relative to control; type: functional; details: COLO 205, 48 h, read-out: Activity; in short: as §2
TK-10 = assay: Cytotoxicity against human TK10 cells assessed as cell growth at 10 uM after 48 hrs by SRB assay relative to control; type: functional; details: TK-10, 48 h, read-out: Activity; in short: as §3
NCI/ADR-RES = assay: Cytotoxicity against human NCI/ADR-RES cells assessed as cell growth at 10 uM after 48 hrs by SRB assay relative to control; type: functional; details: read-out: Activity; in short: as §1
KM12 = assay: Cytotoxicity against human KM12 cells assessed as cell growth at 10 uM after 48 hrs by SRB assay relative to control; type: functional; details: KM12, 48 h, read-out: Activity; in short: as §2
SN12C = assay: Cytotoxicity against human SN12C cells assessed as cell growth at 10 uM after 48 hrs by SRB assay relative to control; type: functional; details: read-out: Activity; in short: as §1
MOLT-4 = assay: Cytotoxicity against human MOLT4 cells assessed as cell growth at 10 uM after 48 hrs by SRB assay relative to control; type: functional; details: MOLT-4, 48 h, read-out: Activity; in short: as §1
SK-MEL-2 = assay: Cytotoxicity against human SK-MEL-2 cells assessed as cell growth at 10 uM after 48 hrs by SRB assay relative to control; type: functional; details: SK-MEL-2, 48 h, read-out: Activity; in short: as §1
UACC-62 = assay: Cytotoxicity against human UACC62 cells assessed as cell growth at 10 uM after 48 hrs by SRB assay relative to control; type: functional; details: UACC-62, 48 h, read-out: Activity; in short: as §3
NCI-H460 = assay: Cytotoxicity against human NCI-H460 cells assessed as cell growth at 10 uM after 48 hrs by SRB assay relative to control; type: functional; details: NCI-H460, 48 h, read-out: Activity; in short: as §1
SR = assay: Cytotoxicity against human SR cells assessed as cell growth at 10 uM after 48 hrs by SRB assay relative to control; type: functional; details: read-out: Activity; in short: as §3
OVCAR-8 = assay: Cytotoxicity against human OVCAR8 cells assessed as cell growth at 10 uM after 48 hrs by SRB assay relative to control; type: functional; details: OVCAR-8, 48 h, read-out: Activity; in short: as §1
UO-31 = assay: Cytotoxicity against human UO31 cells assessed as cell growth at 10 uM after 48 hrs by SRB assay relative to control; type: functional; details: UO-31, 48 h, read-out: Activity; in short: as §3
NCI-H226 = assay: Cytotoxicity against human NCI-H226 cells assessed as cell growth at 10 uM after 48 hrs by SRB assay relative to control; type: functional; details: NCI-H226, 48 h, read-out: Activity; in short: as §1
[1] = Cytotoxicity against human Hs578T cells assessed as cell growth at 10 uM after 48 hrs by SRB assay relative to control; type: functional; details: Hs-578T, read-out: Activity; in short: as §2
SF-539 = assay: Cytotoxicity against human SF539 cells assessed as cell growth at 10 uM after 48 hrs by SRB assay relative to control; type: functional; details: SF-539, 48 h, read-out: Activity; in short: as §1

`COc1ccc(Sc2cc3c(c4nsnc24)C(=O)c2ccccc2C3=O)cc1` gave a growth at 10 µM (SK-OV-3) of 106%, a growth at 10 µM (HCT-116) of 94.6% and a growth at 10 µM (Malme-3M) of 89.5%. For the same compound, the growth at 10 µM (SNB-19) was 114%, the growth at 10 µM (K562) was 92% and the growth at 10 µM (OVCAR-3) was 110%. For the same compound, the growth at 10 µM (SNB-75) was 79%, the growth at 10 µM (OVCAR-5) was 103% and the growth at 10 µM (RXF 393) was 109%. For the same compound, the growth at 10 µM (HT-29) was 101%, the growth at 10 µM (IGROV-1) was 103% and the growth at 10 µM (BT-549) was 92.9%. It also gave a growth at 10 µM (HL-60(TB)) of 103%, a growth at 10 µM (SK-MEL-28) of 116% and an IC50 (PC-3) of over 15 µM. It also gave a growth at 10 µM (DU-145) of 112%, a growth at 10 µM (COLO 205) of 112% and a growth at 10 µM (TK-10) of 136%. It also gave a growth at 10 µM (NCI/ADR-RES) of 97.6%, a growth at 10 µM (KM12) of 101% and a growth at 10 µM (SN12C) of 107%. For the same compound, the growth at 10 µM (MOLT-4) was 82.9%, the growth at 10 µM (SK-MEL-2) was 99.2% and the growth at 10 µM (UACC-62) was 109%. The growth at 10 µM (NCI-H460) was 107%, the growth at 10 µM (SR) was 102% and the growth at 10 µM (OVCAR-8) was 99.5%. It also gave a growth at 10 µM (UO-31) of 68.3%, a growth at 10 µM (NCI-H226) of 79.5% and a growth at 10 µM [1] of 96.7%. It also gave a growth at 10 µM (SF-539) of 93.5%.
For `Cc1ccccc1Sc1cc2c(c3nsnc13)C(=O)c1ccccc1C2=O`, the growth at 10 µM (SK-OV-3) was 93.8%, the growth at 10 µM (HCT-116) was 92.2% and the growth at 10 µM (Malme-3M) was 96.8%. It also gave a growth at 10 µM (SNB-19) of 104%, a growth at 10 µM (K562) of 32.3% and a growth at 10 µM (OVCAR-3) of 5.3%. For the same compound, the growth at 10 µM (SNB-75) was 76.3%, the growth at 10 µM (OVCAR-5) was 126% and the growth at 10 µM (RXF 393) was 95.9%. For the same compound, the growth at 10 µM (HT-29) was 104%, the growth at 10 µM (IGROV-1) was 80.1% and the growth at 10 µM (BT-549) was 95.3%. The growth at 10 µM (HL-60(TB)) was 79.5%, the growth at 10 µM (SK-MEL-28) was 106% and the IC50 (PC-3) was over 15 µM. For the same compound, the growth at 10 µM (DU-145) was 102%, the growth at 10 µM (COLO 205) was 99.2% and the growth at 10 µM (TK-10) was 123%. The growth at 10 µM (NCI/ADR-RES) was 59.5%, the growth at 10 µM (KM12) was 103% and the growth at 10 µM (SN12C) was 86%. For the same compound, the growth at 10 µM (MOLT-4) was 67.3%, the growth at 10 µM (SK-MEL-2) was 73.3% and the growth at 10 µM (UACC-62) was 90.7%. For the same compound, the growth at 10 µM (NCI-H460) was 88.9%, the growth at 10 µM (SR) was 23% and the growth at 10 µM (OVCAR-8) was 76.3%. The growth at 10 µM (UO-31) was 62.1%, the growth at 10 µM (NCI-H226) was 95.7% and the growth at 10 µM [1] was 83.7%. The growth at 10 µM (SF-539) was 78%.
`Cc1cc(C)cc(Sc2cc3c(c4nsnc24)C(=O)c2ccccc2C3=O)c1` gave a growth at 10 µM (SK-OV-3) of 97.5%, a growth at 10 µM (HCT-116) of 92.3% and a growth at 10 µM (Malme-3M) of 102%. It also gave a growth at 10 µM (SNB-19) of 107%, a growth at 10 µM (K562) of 75.6% and a growth at 10 µM (OVCAR-3) of 118%. The growth at 10 µM (SNB-75) was 80.6%, the growth at 10 µM (OVCAR-5) was 107% and the growth at 10 µM (RXF 393) was 112%. For the same compound, the growth at 10 µM (HT-29) was 105%, the growth at 10 µM (IGROV-1) was 96.7% and the growth at 10 µM (BT-549) was 95.1%. It also gave a growth at 10 µM (HL-60(TB)) of 73.7%, a growth at 10 µM (SK-MEL-28) of 112% and an IC50 (PC-3) of over 15 µM. For the same compound, the growth at 10 µM (DU-145) was 122%, the growth at 10 µM (COLO 205) was 106% and the growth at 10 µM (TK-10) was 132%. The growth at 10 µM (NCI/ADR-RES) was 97.5%, the growth at 10 µM (KM12) was 105% and the growth at 10 µM (SN12C) was 105%. For the same compound, the growth at 10 µM (MOLT-4) was 71.4%, the growth at 10 µM (SK-MEL-2) was 108% and the growth at 10 µM (UACC-62) was 103%. For the same compound, the growth at 10 µM (NCI-H460) was 105%, the growth at 10 µM (SR) was 78.4% and the growth at 10 µM (OVCAR-8) was 92.2%. For the same compound, the growth at 10 µM (UO-31) was 69.1%, the growth at 10 µM (NCI-H226) was 88% and the growth at 10 µM [1] was 105%. For the same compound, the growth at 10 µM (SF-539) was 94.9%.
